GI50 data for 23 molecules are collected here from ChEMBL document CHEMBL1147172, “The synthesis of alpha,beta-unsaturated carbonyl derivatives with the ability to inhibit both glutathione S-transferase P1-1 activity and the proliferation of leukemia cells” (2007).

Broadly, the GI50 is the concentration that inhibits growth by half. The low end stands for greater sensitivity of the cells, the high end for lower sensitivity of the cells.

The subject of this test is HL-60. The test is described as follows: Antiproliferative activity against human HL60 cells after 72 hrs. The format is functional. The conditions noted are these: HL-60, 72 h. The method in brief: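 HL-60 cells grown in RPMI-1640 with 10% heat-inactivated FBS, penicillin, streptomycin and L-glutamine. Cells seeded at 1 × 10⁵ cells/mL and exposed to a range of compound concentrations for 72 h. Total cells (trypan blue positive and negative) counted by haemocytometer. Treated/untreated cell-number ratio used to calculate GI50.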

`C=C(CC)C(=O)c1ccc(OC(C)C(=O)O)cc1C` (stereo not drawn) registered a GI50 of over 60 µM.
The result for `C=C(CCC)C(=O)c1ccc(OC(C)C(=O)O)c(C)c1C` (stereo not drawn) reads 11.2 µM.
The result for `C=C(CC)C(=O)c1ccc(OC(C)C(=O)O)cc1Br` (stereo not drawn) reads over 60 µM.
The result for `C=C(CCCC)C(=O)c1ccc(OCC(=O)OC)c(C)c1C` reads 8.6 µM; that for `C=C(C)C(=O)c1ccc(OC(C)C(=O)O)cc1Br` (stereo not drawn), over 60 µM; that for `C=C(CCC)C(=O)c1ccc(OC(C)C(=O)OC)c(C)c1C` (stereo not drawn), 5.6 µM.
Molecule `C=C(C)C(=O)c1ccc(OCC(=O)O)cc1C` yielded a GI50 of over 60 µM.
The result for `C=C(C)C(=O)c1ccc(OC(C)C(=O)O)cc1Cl` (stereo not drawn) reads over 60 µM; that for `C=C(C)C(=O)c1ccc(OC(C)C(=O)OC)c(C)c1C` (stereo not drawn), 6 µM; that for `C=C(CCCC)C(=O)c1ccc(OCC(=O)O)c(C)c1C`, 14.4 µM.
Then `C=C(CC)C(=O)c1ccc(OC(C)C(=O)O)cc1Cl` (stereo not drawn), with over 60 µM.
The molecule `C=C(CC)C(=O)c1ccc(OCC(=O)O)cc1Br` gave a GI50 of over 60 µM.
Then `C=C(CC)C(=O)c1ccc(OCC(=O)O)c(Cl)c1Cl` [ETHACRYNIC ACID], with 44.2 µM.
Consider `C=C(CCC)C(=O)c1ccc(OCC(=O)OC)c(C)c1C`, for which the GI50 was 8.6 µM.
Consider `C=C(CC)C(=O)c1ccc(OC(C)C(=O)OC)c(C)c1C` (stereo not drawn), for which the GI50 is 4.6 µM.
Then `C=C(CCCC)C(=O)c1ccc(OC(C)C(=O)OC)c(C)c1C` (stereo not drawn), with 5.2 µM.
On to `C=C(C)C(=O)c1ccc(OCC(=O)O)cc1Cl`, for which the GI50 was over 60 µM.
Then `C=C(CC)C(=O)c1ccc(OCC(=O)O)cc1Cl`, with over 60 µM; and `C=C(CC)C(=O)c1ccc(OCC(=O)O)cc1C`, with over 60 µM; and `C=C(CCC)C(=O)c1ccc(OCC(=O)O)c(C)c1C`, with 19.3 µM.
Then `C=C(C)C(=O)c1ccc(OC(C)C(=O)O)cc1C` (stereo not drawn), with over 60 µM; and `C=C(CCCC)C(=O)c1ccc(OC(C)C(=O)O)c(C)c1C` (stereo not drawn), with 12.1 µM; and `C=C(CC)C(=O)c1ccc(OCC(=O)OC)c(Cl)c1Cl`, with 3.9 µM.
